Measurements taken from ChEMBL document CHEMBL1221168, “Activity-based probes that target diverse cysteine protease families” (Nat Chem Biol, 2005).
The source made the active and inactive calls. The rule behind the calls is not given here. Square brackets hold non-standard residues; d marks the D form. Peptide text beside a SMILES is read from it. * marks the point of attachment. ξ: configuration not given here. AspCH2OBz(2,6-Me2) = Cc1cccc(C)c1C(=O)OCC(=O)[C@H](CC(=O)O)N*; Biotin = O=C1N[C@H]2[C@H](CS[C@H]2CCCCC(=O)*)N1; Tyr(3-I) = N[C@@H](Cc1ccc(O)c(I)c1)C(=O)O; X1 = O=C1N[C@@H]2CSC(CCCCC(=O)*)[C@@H]2N1; ξD = NC(CC(=O)O)C(=O)O; Ahx = NCCCCCC(=O)O; CH2F = FC*

Experiments:
Caspase-7 (Homo sapiens) [1] = target: T1, Caspase-7 (Homo sapiens) (UniProt P55210); assay: Binding affinity to caspase 7 in human Sh-SY-5Y cells extracts assessed as protein labeling by SDS-PAGE based affinity blotting; format: cell-free
T1 sequence (whole entry): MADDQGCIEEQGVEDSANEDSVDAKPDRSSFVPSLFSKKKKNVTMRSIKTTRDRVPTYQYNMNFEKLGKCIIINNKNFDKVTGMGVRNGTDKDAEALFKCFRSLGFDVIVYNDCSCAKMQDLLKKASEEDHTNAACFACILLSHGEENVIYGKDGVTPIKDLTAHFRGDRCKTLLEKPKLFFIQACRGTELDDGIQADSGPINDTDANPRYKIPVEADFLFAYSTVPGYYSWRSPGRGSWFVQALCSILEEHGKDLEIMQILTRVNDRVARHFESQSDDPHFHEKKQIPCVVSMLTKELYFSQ

Caspase-3 (Homo sapiens) [2] = target: T2, Caspase-3 (Homo sapiens) (UniProt P42574); assay: Binding affinity to caspase 3 in human Sh-SY-5Y cells extracts assessed as protein labeling by SDS-PAGE based affinity blotting; format: cell-free
T2 sequence (whole entry): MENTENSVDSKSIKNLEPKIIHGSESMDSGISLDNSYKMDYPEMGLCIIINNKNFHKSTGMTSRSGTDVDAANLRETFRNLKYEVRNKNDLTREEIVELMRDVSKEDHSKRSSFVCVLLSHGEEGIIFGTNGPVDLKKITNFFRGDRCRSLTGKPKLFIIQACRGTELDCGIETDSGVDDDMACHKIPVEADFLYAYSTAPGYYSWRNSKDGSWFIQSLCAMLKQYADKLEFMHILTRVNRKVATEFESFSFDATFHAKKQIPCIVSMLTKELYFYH

Caspase-7 (Homo sapiens) [3] = target: T1, Caspase-7 (Homo sapiens); assay: Binding affinity to human recombinant caspase 7 assessed as protein labeling by SDS-PAGE based affinity blotting; conditions: tested as the 125I-labelled form
Caspase-6 (Homo sapiens) = target: T3, Caspase-6 (Homo sapiens) (UniProt P55212); assay: Binding affinity to human recombinant caspase 6 assessed as protein labeling by SDS-PAGE based affinity blotting; conditions: tested as the 125I-labelled form
T3 sequence (whole entry): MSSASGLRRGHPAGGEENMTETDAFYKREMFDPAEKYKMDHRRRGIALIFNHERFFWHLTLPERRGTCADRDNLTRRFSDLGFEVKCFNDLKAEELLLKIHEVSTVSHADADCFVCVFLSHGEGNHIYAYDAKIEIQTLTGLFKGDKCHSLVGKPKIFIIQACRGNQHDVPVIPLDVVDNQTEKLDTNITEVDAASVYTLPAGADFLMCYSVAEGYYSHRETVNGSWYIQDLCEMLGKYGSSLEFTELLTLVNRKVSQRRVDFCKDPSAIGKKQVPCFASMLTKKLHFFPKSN

Caspase-9 (Homo sapiens) [4] = target: T4, Caspase-9 (Homo sapiens) (UniProt P55211); assay: Binding affinity to human recombinant caspase 9 assessed as protein labeling by SDS-PAGE based affinity blotting; conditions: tested as the 125I-labelled form
T4 sequence (whole entry): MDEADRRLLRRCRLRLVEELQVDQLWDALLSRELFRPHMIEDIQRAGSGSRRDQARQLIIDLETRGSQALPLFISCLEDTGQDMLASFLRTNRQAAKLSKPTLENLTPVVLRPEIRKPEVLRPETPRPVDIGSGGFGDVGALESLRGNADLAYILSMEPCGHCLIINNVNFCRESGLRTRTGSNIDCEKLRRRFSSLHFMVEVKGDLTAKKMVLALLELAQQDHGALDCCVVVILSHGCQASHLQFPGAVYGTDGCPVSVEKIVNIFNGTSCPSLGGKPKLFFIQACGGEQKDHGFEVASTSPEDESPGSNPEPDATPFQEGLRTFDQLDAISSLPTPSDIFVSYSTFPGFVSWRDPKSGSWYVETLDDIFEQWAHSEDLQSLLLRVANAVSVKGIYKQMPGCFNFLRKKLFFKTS

Caspase-3 (Homo sapiens) [5] = target: T2, Caspase-3 (Homo sapiens); assay: Binding affinity to human recombinant caspase 3 assessed as protein labeling by SDS-PAGE based affinity blotting; conditions: tested as the 125I-labelled form
Caspase-8 (Homo sapiens) = Caspase-8 (Homo sapiens) (UniProt Q14790); assay: Binding affinity to human recombinant caspase 8 assessed as protein labeling by SDS-PAGE based affinity blotting; conditions: tested as the 125I-labelled form
Sequence of Caspase-8 (Homo sapiens) (Q14790 217-374 limits assumed): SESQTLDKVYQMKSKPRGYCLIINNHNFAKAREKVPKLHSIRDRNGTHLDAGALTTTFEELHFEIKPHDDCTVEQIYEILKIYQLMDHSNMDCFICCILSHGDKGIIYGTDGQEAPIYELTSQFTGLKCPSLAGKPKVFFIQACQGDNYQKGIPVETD
Sequence of Caspase-8 (Homo sapiens) (Q14790 385-479 limits assumed): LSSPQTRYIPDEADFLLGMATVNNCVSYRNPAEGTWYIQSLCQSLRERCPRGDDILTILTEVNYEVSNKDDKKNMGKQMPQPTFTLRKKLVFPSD

Caspase-9 (Homo sapiens) [6] = target: T4, Caspase-9 (Homo sapiens); assay: Binding affinity to caspase 9 in human Sh-SY-5Y cells extracts assessed as protein labeling by SDS-PAGE based affinity blotting; format: cell-free
Legumain (Homo sapiens) [7] = target: T5, Legumain (Homo sapiens) (UniProt Q99538); assay: Binding affinity to legumain in human 8.1.6 cells assessed as protein labeling at 10 uM after 30 mins by SDS-PAGE based affinity blotting; format: cell-based; conditions: tested as the 125I-labelled form
T5 sequence (whole entry): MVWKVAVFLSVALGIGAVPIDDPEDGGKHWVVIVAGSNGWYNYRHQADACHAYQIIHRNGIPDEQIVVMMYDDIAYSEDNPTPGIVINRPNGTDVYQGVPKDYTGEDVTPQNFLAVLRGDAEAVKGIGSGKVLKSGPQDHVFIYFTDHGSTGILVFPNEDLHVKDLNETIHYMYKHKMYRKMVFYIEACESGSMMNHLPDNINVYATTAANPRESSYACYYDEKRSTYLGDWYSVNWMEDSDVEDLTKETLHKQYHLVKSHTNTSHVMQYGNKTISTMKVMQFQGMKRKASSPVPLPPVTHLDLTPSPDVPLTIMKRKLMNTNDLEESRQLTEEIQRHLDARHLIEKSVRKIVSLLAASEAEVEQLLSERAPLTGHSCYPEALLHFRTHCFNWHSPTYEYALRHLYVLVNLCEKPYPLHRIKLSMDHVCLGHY
Method in brief: (§1)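 B cell lines (2.2.93, 8.1.6, Raji) and Jurkat T cell pellets were lysed in 50 mM citrate phosphate, 1% CHAPS, 0.5% Triton, 5 mM DTT for 10 min on ice, then spun at 14,000g for 15 min at 4 °C. Lysates were set to 1 mg/ml in citrate phosphate pH 5.8, 0.1% CHAPS, 5 mM DTT and labeled for 30 min at 37 °C. Read-out was SDS-PAGE and biotin affinity blot.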

Legumain (Homo sapiens) [8] = target: T5, Legumain (Homo sapiens); assay: Binding affinity to legumain in human Raji cells assessed as protein labeling at 10 uM after 30 mins by SDS-PAGE based affinity blotting; format: cell-based; conditions: tested as the 125I-labelled form; method in brief: as §1
Legumain (Homo sapiens) [9] = target: T5, Legumain (Homo sapiens); assay: Binding affinity to legumain in human Jurkat T cells assessed as protein labeling at 10 uM after 30 mins by SDS-PAGE based affinity blotting; format: cell-based; conditions: tested as the 125I-labelled form; method in brief: as §1
Legumain (Mus musculus) = target: T6, Legumain (Mus musculus) (UniProt O89017); assay: Binding affinity to legumain in mouse spleen lysates assessed as protein labeling at 10 uM after 30 mins by SDS-PAGE based affinity blotting; format: tissue-based; conditions: tested as the 125I-labelled form
T6 sequence (whole entry): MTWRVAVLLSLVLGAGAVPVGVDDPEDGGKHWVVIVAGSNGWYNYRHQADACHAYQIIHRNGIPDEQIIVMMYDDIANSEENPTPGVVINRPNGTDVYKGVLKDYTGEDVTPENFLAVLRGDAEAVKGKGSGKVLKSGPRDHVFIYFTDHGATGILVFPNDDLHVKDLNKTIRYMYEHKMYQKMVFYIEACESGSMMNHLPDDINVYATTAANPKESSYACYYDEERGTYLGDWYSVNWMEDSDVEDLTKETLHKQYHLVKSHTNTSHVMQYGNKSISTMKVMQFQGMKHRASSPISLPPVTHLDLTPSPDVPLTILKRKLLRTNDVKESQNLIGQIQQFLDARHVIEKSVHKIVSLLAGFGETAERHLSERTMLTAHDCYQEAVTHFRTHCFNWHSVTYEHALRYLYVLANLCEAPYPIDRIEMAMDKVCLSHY

Legumain (Homo sapiens) [10] = target: T5, Legumain (Homo sapiens); assay: Binding affinity to legumain in human 8.1.6 cells assessed as protein labeling at 10 uM after 30 mins immunoprecipitation; format: cell-based; conditions: tested as the 125I-labelled form
Method in brief: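 8.1.6 B cell lysate at 1 mg/ml in citrate phosphate pH 5.8, 0.1% CHAPS, 5 mM DTT was labeled with probe for 30 min at 37 °C. Legumain was then immunoprecipitated with polyclonal anti-legumain antisera. Input, pellet and supernatant were probed for biotinylated proteins.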

Legumain (Homo sapiens) [11] = target: T5, Legumain (Homo sapiens); assay: Binding affinity to legumain in human 8.1.6 cells assessed as protein labeling at 1 uM at acidic pH after 30 mins by SDS-PAGE based affinity blotting; conditions: tested as the 125I-labelled form
Legumain (Homo sapiens) [12] = target: T5, Legumain (Homo sapiens); assay: Binding affinity to legumain in human 2.2.93 cells assessed as protein labeling at 10 uM after 30 mins by SDS-PAGE based affinity blotting; format: cell-based; conditions: tested as the 125I-labelled form; method in brief: as §1
Legumain (Homo sapiens) [13] = target: T5, Legumain (Homo sapiens); assay: Binding affinity to human purified legumain assessed as protein labeling; conditions: tested as the 125I-labelled form

Activity (Caspase-7 (Homo sapiens) [1]) | Activity (Caspase-3 (Homo sapiens) [2]) | Activity (Caspase-7 (Homo sapiens) [3]) | Activity (Caspase-6 (Homo sapiens)) | Activity (Caspase-9 (Homo sapiens) [4]) | Activity (Caspase-3 (Homo sapiens) [5]) | Activity (Caspase-8 (Homo sapiens)) | Activity (Caspase-9 (Homo sapiens) [6]) | Activity (Legumain (Homo sapiens) [7]) | Activity (Legumain (Homo sapiens) [8]) | Activity (Legumain (Homo sapiens) [9]) | Activity (Legumain (Mus musculus)) | Activity (Legumain (Homo sapiens) [10]) | Activity (Legumain (Homo sapiens) [11]) | Activity (Legumain (Homo sapiens) [12]) | Activity (Legumain (Homo sapiens) [13]) | SMILES
Active | Active | – | – | – | – | – | – | – | – | – | – | – | – | – | – | COC(=O)CC(NC(=O)[C@H](C)NC(=O)[C@@H](NC(=O)CCCCCNC(=O)CCCC[C@@H]1SC[C@@H]2NC(=O)N[C@@H]21)C(C)C)C(=O)CF (stereo partly drawn) ({Biotin-Ahx}-Val-Ala-[ξD](OMe)-CH2F)
– | – | Active | inactive | Active | Active | Active | Active | – | – | – | – | – | – | – | – | CC(=O)N[C@@H](CCCCNC(=O)CCCCC1SC[C@H]2NC(=O)N[C@@H]12)C(=O)N[C@@H](Cc1ccc(O)c(I)c1)C(=O)NCCCCCC(=O)N[C@@H](CCC(=O)O)C(=O)N[C@H](C(=O)N[C@@H](CC(=O)O)C(=O)COC(=O)c1c(C)cccc1C)C(C)C (stereo not given in full) (Ac-K(X1)[Tyr(3-I)][Ahx]EV-{AspCH2OBz(2,6-Me2)})
– | – | Active | Active | – | Active | Active | – | Active | Active | Active | Active | Active | Active | Active | Active | CC(=O)N[C@@H](CCCCNC(=O)CCCCC1SC[C@H]2NC(=O)N[C@@H]12)C(=O)N[C@@H](Cc1ccc(O)c(I)c1)C(=O)NCCCCCC(=O)N[C@@H](CC(=O)O)C(=O)COC(=O)c1c(C)cccc1C (stereo not given in full)
